Assay results: ChEMBL document CHEMBL3352765, “Synthesis and evaluation of the cytotoxic activity of 1,2-furanonaphthoquinones tethered to 1,2,3-1H-triazoles in myeloid and lymphoid leukemia cell lines” (Eur J Med Chem, 2014)
Structures can show the parent of a compound that is named as a salt.

Key:
[1] = tested on: PBMC; test: Cytotoxicity against normal human PBMC assessed as reduction in cell viability at 10 times anti-leukemic IC50 after 48 hrs by Alamar blue assay; type: cell-based
Summary of the method: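 Gradient-isolated donor PBMCs (three donors), 5 × 10⁴/well in RPMI 1640 with 10% inactivated FBS. […] Viability was measured by AlamarBlue with 24 h dye incubation and fluorescence at ex 560/em 590 nm.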

[2] = Induction of hemolysis in lamb blood erythrocytes at 1000 uM incubated for 10 mins by microplate reader method; type: cell-based, Ovis aries, Erythrocyte; conditions: sheep, read-out: Activity
Summary of the method: (§1)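 Fresh lamb erythrocytes were collected by centrifugation at 1500 rpm for 15 min and washed three times in PBS with 10 mM glucose, pH 7.4. They were used at 4 × 10⁸/well in triplicate, with compounds at a final 1000 µM and retests at 200 µM. After centrifugation at 13,000 rpm for 15 min, supernatant absorbance was read at 540 nm. Results are given as % of complete hemolysis from water osmotic shock.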

[3] = tested on: MOLT-4; test: Cytotoxicity against human MOLT4 cells after 48 hrs by Alamar blue assay; type: functional, cell-based; conditions: MOLT-4, 48 h
Summary of the method: (§2)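 Cells seeded at 2.5 × 10⁴/well and exposed to compounds for 48 h in total. AlamarBlue was added before the end of the 48 h (CCRF-CEM 2 h, MOLT-4 6 h). Resorufin fluorescence was read at ex 560/em 590 nm. Triplicate wells at six or seven concentrations. Controls were cells with medium and up to 1% DMSO. IC50 is the concentration killing 50% of cells.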

[4] = tested on: CCRF-CEM; test: Cytotoxicity against human CCRF-CEM cells after 48 hrs by Alamar blue assay; type: functional, cell-based; summary of the method: as §2
[5] = tested on: K562; test: Cytotoxicity against human K562 cells after 48 hrs by Alamar blue assay; type: functional, cell-based; conditions: K562, 48 h
Summary of the method: (§3)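 Cells were seeded and exposed to compounds for 48 h in total: K562 at 2.5 × 10⁴/well, KG1 at 5.0 × 10⁴/well. AlamarBlue was added 4 h (K562) or 6 h (KG1) before the end. Fluorescence was read at ex 560/em 590 nm. Triplicate wells at six or seven concentrations. Vehicle controls contained up to 1% DMSO and defined 100% survival. Readout was IC50.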

[6] = Cytotoxicity against human KG1 cells after 48 hrs by Alamar blue assay; type: functional, cell-based; conditions: KG-1, 48 h; summary of the method: as §3
[7] = Induction of hemolysis in lamb blood erythrocytes at 200 uM incubated for 10 mins by microplate reader method; type: cell-based, Ovis aries; conditions: sheep, erythrocyte; summary of the method: as §1
[8] = tested on: PBMC; test: Cytotoxicity against normal human PBMC assessed as reduction in cell viability after 48 hrs by Alamar blue assay; type: functional, cell-based
Summary of the method: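 PBMCs were isolated from healthy-donor buffy coats by density gradient centrifugation and seeded at 5.0 × 10⁴/well in RPMI 1640 with 10% inactivated FBS. Exposure was 48 h, with AlamarBlue added for the final 24 h. Fluorescence was read at ex 560/em 590 nm. Triplicate wells at six or seven concentrations. IC50 was derived against vehicle controls.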

[9] = tested on: PBMC; test: Cytotoxicity against normal human PBMC assessed as reduction in cell viability at 10 uM after 48 hrs by Alamar blue assay; type: functional
[10] = Cytotoxicity against human lymphocytes; type: cell-based; conditions: Lymphocyte
[11] = tested on: V79; test: Cytotoxicity against Chinese hamster V79 cells; type: cell-based; conditions: Cricetulus griseus

For `COc1ccc(-c2cn(C3C4=C(OC3(C)C)c3ccccc3C(=O)C4=O)nn2)cc1` (stereo unspecified), the Activity [1] was > 80%, the hemolysis at 10 min, 1000 µM [2] was < 5% and the IC50 [3] was 34.5 µM. The IC50 [4] was 11.7 µM, the IC50 [5] was 9.06 µM and the IC50 [6] was 76.2 µM.

In the case of `CC1(C)OC2=C(C(=O)C(=O)c3ccccc32)C1n1cc(C2=CCCCC2)nn1` (stereo unspecified), the Activity [1] is reported as > 80%, the hemolysis at 10 min, 1000 µM [2] is reported as < 5% and the IC50 [3] is reported as 0.28 µM. It also gave an IC50 [4] of 12.6 µM, an IC50 [5] of 1.11 µM and an IC50 [6] of 8.41 µM.

With `CC1(C)OC2=C(C(=O)C(=O)c3ccccc32)C1n1cc(C2CCCCC2)nn1` (stereo unspecified) the Activity [1] was “Non-toxic”, the hemolysis at 10 min, 1000 µM [2] was < 5% and the IC50 [3] was 2.13 µM. For the same molecule, the IC50 [4] was 1.97 µM, the IC50 [5] was 3.8 µM and the IC50 [6] was 7.62 µM.

In the case of `CCCCCc1ccc(-c2cn(C3C4=C(OC3(C)C)c3ccccc3C(=O)C4=O)nn2)cc1` (stereo unspecified), the Activity [1] is reported as > 80%, the Activity [7] is reported as “Non-toxic” and the hemolysis at 10 min, 1000 µM [2] is reported as > 5%. For the same molecule, the IC50 [3] was 2.62 µM, the IC50 [4] was 13.8 µM and the IC50 [5] was 8.03 µM. It also gave an IC50 [6] of 3.92 µM.

For `CCCc1cn(C2C3=C(OC2(C)C)c2ccccc2C(=O)C3=O)nn1` (stereo unspecified), the Activity [1] was > 80%, the hemolysis at 10 min, 1000 µM [2] was < 5% and the IC50 [3] was 1.47 µM. The IC50 [4] was 3.14 µM, the IC50 [5] was 60.9 µM and the IC50 [6] was 1.55 µM.

With `CCCCc1cn(C2C3=C(OC2(C)C)c2ccccc2C(=O)C3=O)nn1` (stereo unspecified) the Activity [1] was > 80%, the hemolysis at 10 min, 1000 µM [2] was < 5% and the IC50 [3] was 1.92 µM. The IC50 [4] was 3.73 µM, the IC50 [5] was 3.78 µM and the IC50 [6] was 3.79 µM.

For `CCCCCc1cn(C2C3=C(OC2(C)C)c2ccccc2C(=O)C3=O)nn1` (stereo unspecified), the Activity [1] was > 80%, the hemolysis at 10 min, 1000 µM [2] was < 5% and the IC50 [3] was 2.28 µM. It also gave an IC50 [4] of 27.6 µM, an IC50 [5] of 2.68 µM and an IC50 [6] of 30 µM.

In the case of `CCCCCCc1cn(C2C3=C(OC2(C)C)c2ccccc2C(=O)C3=O)nn1` (stereo unspecified), the Activity [1] is reported as > 80%, the hemolysis at 10 min, 1000 µM [2] is reported as < 5% and the IC50 [3] is reported as 2.17 µM. It also gave an IC50 [4] of 7.3 µM and an IC50 [6] of 5.58 µM.

In the case of `CCC(C)(O)c1cn(C2C3=C(OC2(C)C)c2ccccc2C(=O)C3=O)nn1` (stereo unspecified), the Activity [1] is reported as “Non-toxic”, the hemolysis at 10 min, 1000 µM [2] is reported as < 5% and the IC50 [3] is reported as 1.98 µM. It also gave an IC50 [4] of 3.57 µM, an IC50 [5] of 1.39 µM and an IC50 [6] of 5.63 µM.

With `CC(C)CC(C)(O)c1cn(C2C3=C(OC2(C)C)c2ccccc2C(=O)C3=O)nn1` (stereo unspecified) the Activity [1] was > 80%, the hemolysis at 10 min, 1000 µM [2] was < 5% and the IC50 [3] was 1.47 µM. For the same molecule, the IC50 [4] was 1.77 µM, the IC50 [5] was 1.91 µM and the IC50 [6] was 1.32 µM.

For `CC(=O)OCc1cn(C2C3=C(OC2(C)C)c2ccccc2C(=O)C3=O)nn1` (stereo unspecified), the Activity [1] was > 80%, the hemolysis at 10 min, 1000 µM [2] was < 5% and the IC50 [3] was 0.16 µM. For the same molecule, the IC50 [4] was 0.31 µM, the IC50 [5] was 8.35 µM and the IC50 [6] was 9.58 µM.

With `CC1(C)OC2=C(C(=O)C(=O)c3ccccc32)C1n1cc(CCl)nn1` (stereo unspecified) the Activity [1] was “Non-toxic”, the Activity [7] was “Non-toxic” and the hemolysis at 10 min, 1000 µM [2] was > 5%. The IC50 [3] was 0.48 µM, the IC50 [4] was 0.67 µM and the IC50 [5] was 1.38 µM. For the same molecule, the IC50 [6] was 0.98 µM.

With `CC1(C)OC2=C(C(=O)C(=O)c3ccccc32)C1n1cc(CCCCl)nn1` (stereo unspecified) the Activity [1] was > 80%, the hemolysis at 10 min, 1000 µM [2] was < 5% and the IC50 [3] was 0.05 µM. The IC50 [8] was > 10 µM, the IC50 [4] was 0.34 µM and the IC50 [5] was 2.07 µM. For the same molecule, the IC50 [6] was 0.93 µM.

For `CC1(C)OC2=C(C(=O)C(=O)c3ccccc32)C1n1cc(C2(O)CCCCC2)nn1` (stereo unspecified), the Activity [1] was > 80%, the hemolysis at 10 min, 1000 µM [2] was < 5% and the IC50 [3] was 2.58 µM. The IC50 [4] was 2.79 µM, the IC50 [5] was 1.53 µM and the IC50 [6] was 4.92 µM.

For `CC1(C)OC2=C(C(=O)C(=O)c3ccccc32)C1n1cc(-c2ccccc2)nn1` (stereo unspecified), the Activity [1] was “Non-toxic”, the hemolysis at 10 min, 1000 µM [2] was < 5% and the IC50 [3] was 0.75 µM. For the same molecule, the IC50 [4] was 1.96 µM, the IC50 [5] was 14.4 µM and the IC50 [6] was 12.8 µM. It also gave an Activity [9] of 30%.

In the case of `CC(C)(O)c1cn(C2C3=C(OC2(C)C)c2ccccc2C(=O)C3=O)nn1` (stereo unspecified), the Activity [1] is reported as > 80%, the hemolysis at 10 min, 1000 µM [2] is reported as < 5% and the IC50 [3] is reported as 2.16 µM. The IC50 [4] was 1.73 µM, the IC50 [5] was 2.43 µM and the IC50 [6] was 2 µM.

In the case of `CC1(C)OC2=C(C(=O)C(=O)c3ccccc32)C1n1cc(COC2CCCCO2)nn1` (stereo unspecified), the Activity [1] is reported as > 80%, the hemolysis at 10 min, 1000 µM [2] is reported as < 5% and the IC50 [3] is reported as 2.04 µM. For the same molecule, the IC50 [4] was 3.16 µM, the IC50 [5] was 1.84 µM and the IC50 [6] was 5.63 µM.

For `CC1(C)OC2=C(C(=O)C(=O)c3ccccc32)C1N=[N+]=[N-]` (stereo unspecified), the Activity [1] was > 80%, the IC50 [3] was 3.64 µM and the IC50 [4] was 3.18 µM. It also gave an IC50 [5] of 1.58 µM and an IC50 [6] of 6.06 µM.

With `CC1(C)OC2=C(C(=O)C(=O)c3ccccc32)C1n1cc(CO)nn1` (stereo unspecified) the Activity [1] was > 80%, the hemolysis at 10 min, 1000 µM [2] was < 5% and the IC50 [3] was 1.35 µM. The IC50 [4] was 1.53 µM, the IC50 [5] was 1.58 µM and the IC50 [6] was 5.33 µM.

In the case of `COc1cccc2c1C(=O)c1c(O)c3c(c(O)c1C2=O)C[C@@](O)(C(=O)CO)C[C@@H]3O[C@H]1C[C@H](N)[C@H](O)[C@H](C)O1` [DOXORUBICIN HYDROCHLORIDE], the Activity [1] is reported as > 80%, the IC50 [3] is reported as 0.07 µM and the IC50 [4] is reported as 0.15 µM.

In the case of `CC1(C)CC2=C(O1)c1ccccc1C(=O)C2=O` [NOR-BETA-LAPACHONE], the Activity [1] is reported as > 80%, the IC50 [10] is reported as > 22 µM and the IC50 [11] is reported as 13 µM. It also gave an IC50 [3] of 13.6 µM, an IC50 [4] of 15.2 µM and an IC50 [5] of 2.28 µM. It also gave an IC50 [6] of 17.2 µM.
